Data on 37 sequences can be found in the array DNA melting data of Ke et al. (doi:10.1101/2024.01.08.574731).

The nature of data set [1]: melting temperature; fluorescence melt of hairpins on a sequencing array, two-state fit, raised by 9.35 °C to match UV melts. To be noted: sodium 0.088 M. An outline of the steps:
(§1)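 Bootstrapped two-state fits yielded melting temperature and folding enthalpy for library hairpins. Cy3 fluorescence, with annealed Cy3 and quencher oligos, was imaged on a sequenced MiSeq flow cell in 50 mM Na-HEPES pH 8.0, 25 mM NaCl in 2.5 °C steps up to 60 °C, and normalised to pre-quench Cy3 and to control constructs. Four replicates were combined by inverse variance, and fitted temperatures were raised by 9.35 °C to match UV melts.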

Data set [2] is described as follows: folding enthalpy; higher = less favourable; fluorescence melt of hairpins on a sequencing array, two-state fit. To be noted: sodium 0.088 M. The essentials: as §1

Consider GGCGACGAAAGTCGTGCC ((((((....)))..))), for which, in data set [1], the Tm came out at 51.2 °C. Besides, the folding enthalpy in data set [2] was -12.7 kcal/mol.

For the sequence GCCTCGCGAAAGCGGCGC ((..(((....)))..)), in data set [1], the Tm stood at 58.5 °C. Further, the folding enthalpy in data set [2] was -16.4 kcal/mol.

On to GCGTGCGAAAGCAGACGC ((((((....)))..))), for which the Tm in data set [1] was found to be 62.7 °C. The folding enthalpy in data set [2] was -28.1 kcal/mol.

With GGTTTTTCGAAAGAAACC (((..(((....)))))), in data set [1], the Tm is 34 °C. In addition, in data set [2], the folding enthalpy is -18.8 kcal/mol.

Turning to GTACAGGGAAACCTGCAC ((.((((....)))).)), the Tm in data set [1] was 39.7 °C. The folding enthalpy in data set [2] was -22.4 kcal/mol.

Regarding GTCATGACGAAAGTCGAC (((..(((....)))))), the Tm in data set [1] worked out at 38.6 °C. The folding enthalpy in data set [2] is -14.9 kcal/mol.

Regarding GTGCTGGGAAACCAGTAC ((.((((....)))).)), the Tm in data set [1] was 51.7 °C. Further, the folding enthalpy in data set [2] was -39.6 kcal/mol.

For the sequence GTAATGCCGAAAGGCTAC (((..(((....)))))), the Tm in data set [1] was determined as 26.8 °C. The folding enthalpy in data set [2] is -9.18 kcal/mol.

For GGTGTACGAAAGTATACC (((.(((....))).))), the Tm in data set [1] stood at 53.3 °C. Also, the folding enthalpy in data set [2] is -47.6 kcal/mol.

For the sequence GGAGGACCGAAAGGTTCC (((..(((....)))))), the Tm in data set [1] stood at 42.9 °C. In data set [2], the folding enthalpy is -12.6 kcal/mol.

Take GCACACGGAAACATGCGC ((.((.(....).)).)): the Tm in data set [1] was 30.2 °C. Further, the folding enthalpy in data set [2] was -19.6 kcal/mol.

As for GACAAACGAAAGTTGTC (((.(((....)))))), the Tm in data set [1] stood at 48.2 °C. Moreover, the folding enthalpy in data set [2] was -29.1 kcal/mol.

In the case of GATCACGCGAGTGATC ((((((....)))))), the Tm in data set [1] was 68.8 °C. In addition, the folding enthalpy in data set [2] was -33.8 kcal/mol.

GATCCCGAAAGGGATATC ((((((....)))..))): in data set [1], the Tm is 52 °C. In addition, the folding enthalpy in data set [2] is -15.6 kcal/mol.

With GATCCCCTCAGGGATC ((((((....)))))), the Tm in data set [1] came to 66 °C. The folding enthalpy in data set [2] was -41.7 kcal/mol.

Consider GTGGTAGGAAACTACTAC ((.((((....)))).)), for which the Tm in data set [1] was 41.8 °C. Moreover, the folding enthalpy in data set [2] is -32.2 kcal/mol.

Consider GTTGGCCGAAAGGCGAAC (((.(((....))).))), for which the Tm in data set [1] stood at 57.4 °C. The folding enthalpy in data set [2] was -26.6 kcal/mol.

Turning to GGCGTGACGAAAGTCGCC (((..(((....)))))), the Tm in data set [1] came out at 57.5 °C. Moreover, the folding enthalpy in data set [2] is -21.1 kcal/mol.

For GTTGTTGGAAACAATGAC ((..(((....)))..)), the Tm in data set [1] was 38.5 °C. Besides, the folding enthalpy in data set [2] was -13.9 kcal/mol.

On to GTGAAGGGAAACCTTTAC ((.((((....)))).)), for which the Tm in data set [1] is 39.6 °C. Further, in data set [2], the folding enthalpy is -25.3 kcal/mol.

For the sequence GAAGGAGGAAACTCCTTC (((((((....))))))), in data set [1], the Tm came out at 58.3 °C. The folding enthalpy in data set [2] was -33.6 kcal/mol.

For the sequence GCGTCTGGAAACAGATGC ((.((((....)))).)), the Tm in data set [1] came out at 54.6 °C. Besides, in data set [2], the folding enthalpy was -55.5 kcal/mol.

As for ATCAGGAAACTGAT (((((....))))), in data set [1], the Tm is 40.6 °C. The folding enthalpy in data set [2] was -16.5 kcal/mol.

GTCTCCGAAAGGAGTGAC ((((((....)))..))): the Tm in data set [1] was determined as 36 °C. In data set [2], the folding enthalpy is -11.2 kcal/mol.

Take GCGTTAGCACGC ((((....)))): in data set [1], the Tm was 61.7 °C. The folding enthalpy in data set [2] was -8.5 kcal/mol.

Turning to GCGAGCTATCGC ((((....)))), the Tm in data set [1] turned out to be 60.8 °C. For the same sequence, the folding enthalpy in data set [2] is -24.2 kcal/mol.

As to GATCCATCGCTGGATC ((((((....)))))), the Tm in data set [1] is 50.8 °C. Moreover, the folding enthalpy in data set [2] was -39.1 kcal/mol.

On to GATCAGCCTGCTGATC ((((((....)))))), for which the Tm in data set [1] amounted to 64.1 °C. In addition, the folding enthalpy in data set [2] was -41.5 kcal/mol.

Take GCTTGCGAAAGCATTAGC ((((((....)))..))): in data set [1], the Tm was found to be 42 °C. The folding enthalpy in data set [2] was -15.2 kcal/mol.

With GCCGCGCGAAAGCATGGC (((..((....))..))), in data set [1], the Tm was found to be 60.1 °C. The folding enthalpy in data set [2] was -26.7 kcal/mol.

Regarding GCTTGAGGAAACTCAAAC (.(((((....))))).), the Tm in data set [1] was 30.6 °C. Further, the folding enthalpy in data set [2] is -13.8 kcal/mol.

On to GATTAGGGAAACCTAGTC ((.((((....)))).)), for which, in data set [1], the Tm stood at 33.7 °C. The folding enthalpy in data set [2] is -25.4 kcal/mol.

Consider GGTAACGAAAGTTAAACC ((((((....)))..))), for which the Tm in data set [1] was 32.3 °C. For the same sequence, the folding enthalpy in data set [2] is -16.1 kcal/mol.

Consider GTACAGGGAAACTTGTAC (((((.(....).))))), for which the Tm in data set [1] came to 39.8 °C. The folding enthalpy in data set [2] is -30.4 kcal/mol.

Take CAAGTGAAAACTTG (((((....))))): in data set [1], the Tm came out at 42.9 °C. Further, the folding enthalpy in data set [2] was -23.7 kcal/mol.

For the sequence GGCCCAACGAAAGTTGCC (((..(((....)))))), the Tm in data set [1] stood at 32.5 °C. Besides, the folding enthalpy in data set [2] was -13.9 kcal/mol.

Consider GCGATAGAAATATCGC ((((((....)))))), for which the Tm in data set [1] was 58.3 °C. Moreover, the folding enthalpy in data set [2] was -41.7 kcal/mol.
